The values that follow come from ChEMBL document CHEMBL3045217, “Factors affecting the synergy of thiabendazole, sodium bicarbonate, and heat to control postharvest green mold of citrus fruit” (J Agric Food Chem, 2008).

Series [1] has as its system Penicillium digitatum. Kind of series: Fungicidal activity against Penicillium digitatum infected Valenica oranges assessed as fruit weight loss at 600 mg/L treated for 1 min at 20 degC postharvest at 20 hr after fungal conidial inoculation measured after 7 days of storage at 17 degC (water Rvb = 3.13%). The series is classed as functional.
The test system of series [2] is Fruit. Kind of series: Drug residues in Citrus sinensis cvs. Valencia late (Valencia oranges) at 600 mg/L treated for 1 min at 20 degC postharvest measured after 10 days of storage at 17 degC in presence of 1% SBC by GC analysis. Type of series: ADME. The essentials:
(§1)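 'Valencia' oranges were dipped 1 min in TBZ at 600 mg/L (20 °C, ±0.5, 1 or 2% wt/vol SBC), 400 mg/L (40 °C, ±SBC) or 200 mg/L (50 °C, alone), then air-dried. They were sampled at 0, 10 and 20 days at 17 °C. Peel of five fruit was frozen, and 5 g of homogenate was extracted with ethyl acetate/hexane (1/1) plus NaCl. The extract was dried under N2, taken up in acetone and analysed by GC. Results are mg/kg on a whole-fruit basis.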

The subject of series [3] is Penicillium digitatum. Kind of series: Fungicidal activity against Penicillium digitatum infected Valenica oranges assessed as fruit weight loss at 400 mg/L treated for 1 min at 40 degC postharvest at 20 hr after fungal conidial inoculation measured after 21 days of storage at 17 degC in presence of 1% SBC (water Rvb = 12.71%). The series is classed as functional.
Series [4] concerns Fruit surface. Kind of series: Drug residues on Citrus sinensis cvs. Salustiana (Salustiana oranges) fruit surface at 600 mg/L treated for 3 min at 50 degC postharvest measured after overnight incubation at 17 degC by GC analysis. The series is classed as ADME. The conditions noted are these: 0.05 h. Put shortly: (§2)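 'Salustiana' oranges were washed with water and air-dried. They were dipped 1 or 3 min in TBZ 600 mg/L at 20 or 50 °C, or 1 min in TBZ 600 mg/L plus 2% SBC at 20 °C, then dried overnight at 17 °C in the dark. Surface residue was taken by water extraction and wax residue by chloroform extraction. Inner residue was measured in fruit after both extractions. Extracts were dried under N2, taken up in acetone and analysed by GC. Values are mg/kg on a whole-fruit basis.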

For series [5], the system named is Fruit. Kind of series: Drug residues in Citrus sinensis cvs. Valencia late (Valencia oranges) at 400 mg/L treated for 1 min at 40 degC postharvest measured immediately post-drug treatment in presence of 0.5% SBC by GC analysis. The series is classed as ADME. Put shortly:
as §1

The subject of series [6] is Fruit. The experiment in a line: Drug residues in Citrus sinensis cvs. Valencia late (Valencia oranges) at 400 mg/L treated for 1 min at 40 degC postharvest measured immediately post-drug treatment by GC analysis. The series is classed as ADME. Put shortly:
as §1

Series [7] relates to Fruit surface. Kind of series: Drug residues on Citrus sinensis cvs. Salustiana (Salustiana oranges) fruit surface at 600 mg/L treated for 1 min at 50 degC postharvest measured after overnight incubation at 17 degC by GC analysis. The series is classed as ADME. The essentials:
as §2

The subject of series [8] is Penicillium digitatum. The experiment in a line: Fungicidal activity against TBZ-sensitive Penicillium digitatum infected Valencia oranges assessed as postharvest green mold incidence at 600 mg/L treated for 1 min at 20 degC at 20 hr after fungal conidial inoculation measured after 7 days of storage at 20 degC in presence of 0.5% SBC (water Rvb = 64.2%). Type of series: functional. Put shortly:
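Fruit were surface-disinfected in 1 g/L hypochlorite for 30 s, rinsed, dried, then wounded twice equatorially (2 mm × 2 mm rod). Inoculation was a 1 min dip in P. digitatum conidia, 1 × 10^5 conidia/mL final. Fruit were held 20 h at 20 °C and 90% RH, dipped 1 min (SBC wt/vol), and air-dried. Storage was 20 °C, 90% RH. Decay incidence (% fruit with lesions) was scored at 5 d for mandarins and 7 d for oranges. Three replicates of 40 fruit were used; arcsin-transformed data were compared by LSD, p ≤ 0.05.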

The test system of series [9] is Fruit. The experiment in a line: Drug residues in Citrus sinensis cvs. Valencia late (Valencia oranges) at 600 mg/L treated for 1 min at 20 degC postharvest measured after 20 days of storage at 17 degC in presence of 0.5% SBC by GC analysis. The series is classed as ADME. Put shortly: as §1
Series [10] concerns Fruit. The experiment in a line: Total drug residues in Citrus sinensis cvs. Salustiana (Salustiana oranges) fruit at 600 mg/L treated for 1 min at 20 degC postharvest measured after overnight incubation at 17 degC by GC analysis. The series is classed as ADME. Put shortly: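 'Salustiana' oranges were water-washed, dried, dipped, then dried overnight at 17 °C in the dark. Unextracted fruit were used for total residues. Peel from five oranges was frozen at -18 °C. 5 g homogenized peel was extracted with 10 mL ethyl acetate/hexane (1/1) plus 2 g NaCl, shaken 30 min, then 1 mL of organic layer was dried under N2, redissolved in acetone, and run by GC without cleanup. Results are on a whole-fruit basis.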

Series [11] concerns Penicillium digitatum. The experiment in a line: Fungicidal activity against Penicillium digitatum infected Valenica oranges assessed as fruit weight loss at 600 mg/L treated for 1 min at 20 degC postharvest at 20 hr after fungal conidial inoculation measured after 7 days of storage at 17 degC in presence of 0.5% SBC (water Rvb = 3.90%). The series is classed as functional.

Series [12] concerns Penicillium digitatum. The experiment in a line: Fungicidal activity against TBZ-resistant Penicillium digitatum infected Valencia oranges assessed as postharvest green mold incidence at 200 mg/L treated for 1 min at 50 degC at 20 hr after fungal conidial inoculation measured after 7 days of storage at 20 degC (water Rvb = 56.7%). The series is classed as functional.
Series [13] has as its system Penicillium digitatum. Kind of series: Fungicidal activity against Penicillium digitatum infected Valenica oranges assessed as fruit weight loss at 400 mg/L treated for 1 min at 40 degC postharvest at 20 hr after fungal conidial inoculation measured after 7 days of storage at 17 degC in presence of 2% SBC (water Rvb = 4.70%). Type of series: functional.
The subject of series [14] is Fruit. The experiment in a line: Drug residues in Citrus sinensis cvs. Valencia late (Valencia oranges) at 400 mg/L treated for 1 min at 40 degC postharvest measured after 20 days of storage at 17 degC in presence of 2% SBC by GC analysis. Type of series: ADME. Put shortly:
as §1

Series [15] concerns Fruit. The experiment in a line: Drug residues in Citrus sinensis cvs. Valencia late (Valencia oranges) at 600 mg/L treated for 1 min at 20 degC postharvest measured after 10 days of storage at 17 degC in presence of 2% SBC by GC analysis. Type of series: ADME. The essentials: as §1
In series [16] the test system is Fruit. Kind of series: Drug residues in Citrus sinensis cvs. Valencia late (Valencia oranges) at 600 mg/L treated for 1 min at 20 degC postharvest measured immediately post-drug treatment in presence of 0.5% SBC by GC analysis. The series is classed as ADME. The essentials:
as §1

For series [17], the system named is Penicillium digitatum. Kind of series: Fungicidal activity against Penicillium digitatum infected Valenica oranges assessed as fruit weight loss at 400 mg/L treated for 1 min at 40 degC postharvest at 20 hr after fungal conidial inoculation measured after 21 days of storage at 17 degC (water Rvb = 8.83%). Type of series: functional.
Series [18] relates to Penicillium digitatum. The experiment in a line: Fungicidal activity against TBZ-resistant Penicillium digitatum infected Nova mandarins assessed as postharvest green mold incidence at 600 mg/L treated for 1 min at 20 degC at 20 hr after fungal conidial inoculation measured after 5 days of storage at 20 degC (water Rvb = 100%). Type of series: functional.
In series [19] the test system is Fruit. The experiment in a line: Drug residues in Citrus sinensis cvs. Valencia late (Valencia oranges) at 600 mg/L treated for 1 min at 20 degC postharvest measured after 20 days of storage at 17 degC in presence of 1% SBC by GC analysis. The series is classed as ADME. Put shortly: as §1

`c1ccc2[nH]c(-c3cscn3)nc2c1` [THIABENDAZOLE]: the Activity in the series on Penicillium digitatum [1] stood at 3.59%; in the series on Penicillium digitatum [3] it was 12.11%; in the series with Penicillium digitatum [8] it was 18.3%; in the series with Penicillium digitatum [11], 4.28%; in the series on Penicillium digitatum [12] it was 37.5%; in the series on Penicillium digitatum [13], 4.55%. In addition, the figures for the Activity in the series on Penicillium digitatum [17] and with Penicillium digitatum [18] were 8.96% and 98.3%, respectively. The Drug uptake came to 1.45 mg/kg in the series with Fruit [2]; 0.69 mg/kg in the series on Fruit surface [4]; 0.79 mg/kg in the series on Fruit [5]; 0.83 mg/kg with Fruit [6]; 0.66 mg/kg in the series on Fruit surface [7]; 1.31 mg/kg in the series on Fruit [9]. Moreover, the Drug uptake with Fruit [10] was found to be 1.04 mg/kg; in the series on Fruit [14], 0.58 mg/kg; with Fruit [15], 1.23 mg/kg; in the series on Fruit [16] it was 1.25 mg/kg; with Fruit [19], 1.4 mg/kg.
